Structures can show the parent of a compound that is named as a salt.
How the values were obtained:
parainfluenza-3 virus = assay type: cell-based; details: microscopy and MTS assay
influenza virus A/H1N1 = assay type: cell-based, influenza virus A/Puerto Rico/8/34 (H1N1); details: influenza virus A/H1N1 (A/Puerto Rico/8/34); microscopy and MTS assay
vaccinia virus = assay type: cell-based
influenza virus A/H3N2 = assay type: cell-based, influenza virus A/Hong Kong/7/87 (H3N2); details: influenza virus A/H3N2 (A/Hong Kong/7/87); microscopy and MTS assay
Punta Toro virus = assay type: cell-based; details: microscopy and MTS assay
feline coronavirus = assay type: cell-based; details: microscopy and MTS assay
Coxsackievirus B4 = assay type: cell-based; details: microscopy and MTS assay
[1] = tested on: bloodstream form T. brucei (strain 427); experiment: T. brucei culturing and drug test; assay type: cell-based, Trypanosoma brucei; details: at concentrations up to 5 mg mL^−1
How it was run: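 Parasites were kept at 37 °C in modified Iscove's medium (pH 7.4) and grown for 48 h with a range of test compound concentrations. Cell density at each concentration was counted by hemocytometer and expressed as percent of untreated control growth. Concentrations giving 50% and 90% growth inhibition (IC₅₀, IC₉₀) were determined. Run in triplicate.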

[2] = tested on: respiratory syncytial virus; assay type: cell-based; details: microscopy and MTS assay
NMDA receptors = assay type: cell-based; details: cerebellar granule neurons, glutamate or NMDA 100 μM + glycine 10 μM
Reovirus-1 = assay type: cell-based; details: microscopy and MTS assay
[3] = tested on: vesicular stomatitis virus; assay type: cell-based
sindbis virus = assay type: cell-based; details: microscopy and MTS assay
[4] = tested on: herpes simplex virus type 1; assay type: cell-based; details: microscopy and MTS assay
influenza virus B = assay type: cell-based, influenza virus B/Hong Kong/5/72; details: influenza virus B (B/Hong Kong/5/72); microscopy and MTS assay
[5] = tested on: herpes simplex virus type 2; assay type: cell-based; details: microscopy and MTS assay

NC12CC3CC(CC(C3)O1)C2 [Compound 7, (2-Oxaadamant-1-yl)amine hydrochloride]
Antiviral activity (parainfluenza-3 virus): None of the tested compounds displayed activity
Antiviral activity (influenza virus A/H1N1): none of the compounds was found to be active
Antiviral activity (vaccinia virus): None of the tested compounds displayed activity
Antiviral activity (influenza virus A/H3N2): none of the compounds was found to be active
Antiviral activity (Punta Toro virus): None of the tested compounds displayed activity
Antiviral activity (feline coronavirus): None of the tested compounds displayed activity
Antiviral activity (Coxsackievirus B4): None of the tested compounds displayed activity
Trypanocidal activity (in words) [1]: no activity
Antiviral activity [2]: None of the tested compounds displayed activity
NMDA receptor antagonism (in words) (NMDA receptors): inactive
Antiviral activity (Reovirus-1): None of the tested compounds displayed activity
Antiviral activity [3]: None of the tested compounds displayed activity
Antiviral activity (sindbis virus): None of the tested compounds displayed activity
Antiviral activity [4]: None of the tested compounds displayed activity
Antiviral activity (influenza virus B): none of the compounds was found to be active
Antiviral activity [5]: None of the tested compounds displayed activity

— PMC3217223 (Bioorganic & Medicinal Chemistry, 2009)
